The source of these data is article PMC10958515 (ACS Chemical Neuroscience, 2024).

Read-outs that look alike come from different tables or passages of the source.

Assay [1] concerns the target T1, NaV1.6 (Homo sapiens, UniProt Q9UQD0). In words: Recovery from inactivation in presence of compound. Format: cell-based. Summed up:
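Human NaV1.6 cells on an automated planar patch-clamp platform at 27 °C. From −120 mV, a 10 s prepulse to 0 mV is followed by a 0 mV test pulse at varying intervals. Mean normalized recovery in compound is fitted biexponentially, and the slow time constant is plotted against concentration. The fraction recovered at 1.7 s quantifies the concentration dependence.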

Assay [2] concerns the target T1, NaV1.6. In words: Steady-state and use-dependent inhibition. Format: cell-based. Particulars: V0.5 holding potential.
Another assay addresses hNaV1.5 (Homo sapiens, UniProt Q14524). In words: Qube automated patch-clamp, NaV subtype inhibition. Format: cell-based. In general terms: The patch-clamp technique gives a direct electrical read-out from membranes.
The next assay concerns NaV. Particulars: cited from earlier work.
The target in a further assay is hNaV1.2 (Homo sapiens, UniProt Q99250). The experiment in a line: Qube automated patch-clamp, NaV subtype inhibition. The class given is cell-based.
A further assay deals with hNaV1.1 (Homo sapiens, UniProt P35498). The experiment in a line: Qube automated patch-clamp, NaV subtype inhibition. The class given is cell-based.
Another assay concerns seizures. Particulars: cited from earlier work.
Setting [3] is: IC50 for steady-state inhibition (P1), first pulse.

T1 sequence (Q9UQD0 whole entry): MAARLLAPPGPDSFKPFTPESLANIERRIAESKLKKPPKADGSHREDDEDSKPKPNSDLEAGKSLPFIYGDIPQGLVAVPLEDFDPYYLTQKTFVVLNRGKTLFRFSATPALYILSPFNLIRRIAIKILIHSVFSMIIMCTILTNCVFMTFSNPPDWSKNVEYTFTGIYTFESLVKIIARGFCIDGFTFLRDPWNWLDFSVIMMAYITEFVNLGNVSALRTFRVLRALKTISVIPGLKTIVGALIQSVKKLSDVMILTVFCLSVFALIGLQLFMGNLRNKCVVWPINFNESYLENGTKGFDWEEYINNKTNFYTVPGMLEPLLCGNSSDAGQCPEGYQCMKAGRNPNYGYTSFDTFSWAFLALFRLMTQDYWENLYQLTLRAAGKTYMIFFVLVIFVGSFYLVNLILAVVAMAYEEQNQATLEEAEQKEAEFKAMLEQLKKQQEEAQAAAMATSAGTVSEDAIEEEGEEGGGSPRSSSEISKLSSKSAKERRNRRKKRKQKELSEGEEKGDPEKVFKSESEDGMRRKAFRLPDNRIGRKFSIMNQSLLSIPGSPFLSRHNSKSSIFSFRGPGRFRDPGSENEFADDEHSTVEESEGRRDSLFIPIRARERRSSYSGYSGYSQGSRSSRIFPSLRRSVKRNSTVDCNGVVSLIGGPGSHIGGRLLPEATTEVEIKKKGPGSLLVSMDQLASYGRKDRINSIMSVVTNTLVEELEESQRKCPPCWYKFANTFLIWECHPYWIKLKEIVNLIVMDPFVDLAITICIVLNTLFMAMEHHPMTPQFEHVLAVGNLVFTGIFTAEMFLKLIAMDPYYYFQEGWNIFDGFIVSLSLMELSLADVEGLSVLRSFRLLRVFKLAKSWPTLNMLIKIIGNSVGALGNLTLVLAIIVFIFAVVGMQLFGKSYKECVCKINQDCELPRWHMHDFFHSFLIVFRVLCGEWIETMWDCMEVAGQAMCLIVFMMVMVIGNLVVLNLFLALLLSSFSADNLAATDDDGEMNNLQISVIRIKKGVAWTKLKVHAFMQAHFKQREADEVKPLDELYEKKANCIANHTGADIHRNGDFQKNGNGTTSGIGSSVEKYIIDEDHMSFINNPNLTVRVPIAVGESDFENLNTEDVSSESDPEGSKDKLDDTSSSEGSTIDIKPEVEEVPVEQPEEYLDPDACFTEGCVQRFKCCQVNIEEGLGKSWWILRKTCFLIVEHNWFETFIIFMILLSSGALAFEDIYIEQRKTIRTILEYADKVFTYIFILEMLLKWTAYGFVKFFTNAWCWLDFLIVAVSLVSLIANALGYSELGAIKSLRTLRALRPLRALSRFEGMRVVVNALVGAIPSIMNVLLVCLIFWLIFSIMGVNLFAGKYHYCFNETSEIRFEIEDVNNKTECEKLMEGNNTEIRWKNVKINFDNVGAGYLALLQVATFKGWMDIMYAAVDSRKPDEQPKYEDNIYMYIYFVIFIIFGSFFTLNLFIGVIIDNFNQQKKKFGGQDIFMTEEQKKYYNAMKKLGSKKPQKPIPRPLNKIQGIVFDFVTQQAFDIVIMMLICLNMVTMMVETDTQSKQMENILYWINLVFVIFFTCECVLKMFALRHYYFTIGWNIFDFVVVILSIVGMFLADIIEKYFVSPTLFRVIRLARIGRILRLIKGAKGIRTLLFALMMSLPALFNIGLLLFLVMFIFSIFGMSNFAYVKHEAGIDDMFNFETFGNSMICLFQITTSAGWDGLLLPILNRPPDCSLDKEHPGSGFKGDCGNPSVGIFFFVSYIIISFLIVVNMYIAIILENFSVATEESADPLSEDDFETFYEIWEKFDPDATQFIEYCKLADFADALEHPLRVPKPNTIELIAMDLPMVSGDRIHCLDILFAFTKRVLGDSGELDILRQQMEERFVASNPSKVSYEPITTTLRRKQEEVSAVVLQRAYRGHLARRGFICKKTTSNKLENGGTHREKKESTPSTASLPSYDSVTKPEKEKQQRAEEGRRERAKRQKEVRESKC
T1 sequence (Q92913 1-192 isoform Q92913-2 partner): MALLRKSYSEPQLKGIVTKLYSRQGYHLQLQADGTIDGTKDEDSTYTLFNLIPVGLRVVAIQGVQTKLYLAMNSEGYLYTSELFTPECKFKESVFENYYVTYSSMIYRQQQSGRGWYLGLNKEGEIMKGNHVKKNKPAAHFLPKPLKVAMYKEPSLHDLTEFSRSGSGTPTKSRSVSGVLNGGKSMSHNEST
Chain of hNaV1.5 (Q14524 whole entry): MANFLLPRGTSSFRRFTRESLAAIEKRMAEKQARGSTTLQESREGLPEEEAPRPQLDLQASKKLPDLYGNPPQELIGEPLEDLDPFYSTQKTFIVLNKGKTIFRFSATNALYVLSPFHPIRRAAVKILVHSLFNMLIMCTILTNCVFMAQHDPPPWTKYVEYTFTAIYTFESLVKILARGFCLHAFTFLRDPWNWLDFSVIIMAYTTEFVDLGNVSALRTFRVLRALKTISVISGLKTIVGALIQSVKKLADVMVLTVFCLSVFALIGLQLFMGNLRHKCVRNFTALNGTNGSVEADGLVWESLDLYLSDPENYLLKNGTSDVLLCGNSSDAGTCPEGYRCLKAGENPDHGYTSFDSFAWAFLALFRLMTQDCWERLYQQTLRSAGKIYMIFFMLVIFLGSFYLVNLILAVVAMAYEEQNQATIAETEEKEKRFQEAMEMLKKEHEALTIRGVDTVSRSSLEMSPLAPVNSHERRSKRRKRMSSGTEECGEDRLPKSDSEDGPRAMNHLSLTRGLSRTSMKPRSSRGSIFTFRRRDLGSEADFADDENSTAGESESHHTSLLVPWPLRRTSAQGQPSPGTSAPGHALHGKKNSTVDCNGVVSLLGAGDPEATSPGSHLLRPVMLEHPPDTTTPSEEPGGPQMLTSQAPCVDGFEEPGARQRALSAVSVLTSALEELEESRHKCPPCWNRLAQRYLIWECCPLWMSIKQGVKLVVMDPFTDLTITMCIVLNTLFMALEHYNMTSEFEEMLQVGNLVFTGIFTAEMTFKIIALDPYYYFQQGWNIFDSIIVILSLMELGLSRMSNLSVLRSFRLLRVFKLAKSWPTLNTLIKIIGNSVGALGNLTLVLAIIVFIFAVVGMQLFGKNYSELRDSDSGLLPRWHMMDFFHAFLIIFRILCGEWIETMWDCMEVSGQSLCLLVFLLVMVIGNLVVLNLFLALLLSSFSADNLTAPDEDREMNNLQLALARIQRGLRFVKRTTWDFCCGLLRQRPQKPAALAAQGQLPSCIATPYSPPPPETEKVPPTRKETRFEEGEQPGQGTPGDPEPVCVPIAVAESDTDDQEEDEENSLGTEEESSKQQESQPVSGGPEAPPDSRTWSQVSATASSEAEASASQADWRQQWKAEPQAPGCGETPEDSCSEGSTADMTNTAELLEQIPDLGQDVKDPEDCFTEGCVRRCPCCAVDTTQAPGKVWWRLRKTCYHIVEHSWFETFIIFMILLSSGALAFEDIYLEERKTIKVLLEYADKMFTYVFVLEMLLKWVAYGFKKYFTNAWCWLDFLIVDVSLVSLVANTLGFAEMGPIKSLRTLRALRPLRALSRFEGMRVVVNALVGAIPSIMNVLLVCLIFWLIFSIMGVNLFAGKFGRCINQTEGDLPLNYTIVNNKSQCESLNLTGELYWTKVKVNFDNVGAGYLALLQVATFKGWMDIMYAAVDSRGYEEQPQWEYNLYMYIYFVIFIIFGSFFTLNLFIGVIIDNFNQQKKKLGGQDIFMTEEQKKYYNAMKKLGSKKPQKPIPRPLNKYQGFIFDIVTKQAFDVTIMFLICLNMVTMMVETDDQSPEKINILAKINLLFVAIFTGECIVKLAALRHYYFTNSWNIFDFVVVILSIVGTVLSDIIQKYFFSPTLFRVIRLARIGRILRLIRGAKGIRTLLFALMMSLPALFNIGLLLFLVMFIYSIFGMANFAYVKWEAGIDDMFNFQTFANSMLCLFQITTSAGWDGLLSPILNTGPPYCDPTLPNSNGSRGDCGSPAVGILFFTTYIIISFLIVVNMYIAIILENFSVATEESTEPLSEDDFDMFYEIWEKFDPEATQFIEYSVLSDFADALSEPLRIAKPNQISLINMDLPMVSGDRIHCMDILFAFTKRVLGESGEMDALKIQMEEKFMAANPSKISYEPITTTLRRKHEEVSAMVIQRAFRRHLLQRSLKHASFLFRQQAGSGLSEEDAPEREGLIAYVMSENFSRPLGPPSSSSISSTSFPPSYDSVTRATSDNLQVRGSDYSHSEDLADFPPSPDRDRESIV

Turning to `O=C1NC(=O)C(c2ccccc2)(c2ccccc2)N1` [phenytoin], the “time to fully equilibrate with the inactivated states” value at NaV1.6 [1] is listed as not above 10 s. Further, the IC50 (usually the concentration that inhibits the measured activity by half) against NaV1.6 [2] (setting [3]) came to 12.1 µM; at NaV1.6 [2] (read-out: IC50 for UDB (P500), 500th pulse), 6.8 µM; at hNaV1.5 it was 23.8 µM.
In the case of `Nc1nnc(-c2cccc(Cl)c2Cl)c(N)n1` [lamotrigine], in the assay with NaV, the potency range is 10 to 100 µM.
`NC(=O)N1c2ccccc2C=Cc2ccccc21` [carbamazepine]: the IC50 on hNaV1.2 turned out to be 67.4 µM; on hNaV1.1, 39.3 µM; on NaV1.6 [2] (IC50 for UDB (P500), 500th pulse), 16.2 µM; against NaV1.6 [2] (setting [3]) it was 17 µM; against hNaV1.5, 41.1 µM.
As for `COC[C@@H](NC(C)=O)C(=O)NCc1ccccc1` [lacosamide], in the assay with NaV, the potency range is 10 to 100 µM.
Consider `Cc1cc(S(=O)(=O)Nc2cscn2)c(F)cc1N(C)[C@H]1CCN(Cc2ccccc2)C1` [NBI-921352], for which, in the assay with seizures, the “efficacy in seizure models in vivo” value was “efficacious and have improved tolerability in rodent seizure models”.
